In brackets after ≈: the same amount, converted by molar mass.

The text below walks through data of ChEMBL document CHEMBL4014327 (J Med Chem, 2017).

The target in one series is Cytochrome P450 2B6 (Homo sapiens, UniProt P20813). Kind of series: Time dependent inhibition of CYP2B6 in human liver microsomes at 100 uM. Format: ADME. The gist of the method:
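Time-dependent inhibition assessed in pooled human liver microsomes with probe substrates, test compound at 100 μM.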

For series [1], the target named is T1, Interleukin-1 receptor-associated kinase 4 (Homo sapiens) (UniProt Q9NWZ3).
T1 sequence (whole entry): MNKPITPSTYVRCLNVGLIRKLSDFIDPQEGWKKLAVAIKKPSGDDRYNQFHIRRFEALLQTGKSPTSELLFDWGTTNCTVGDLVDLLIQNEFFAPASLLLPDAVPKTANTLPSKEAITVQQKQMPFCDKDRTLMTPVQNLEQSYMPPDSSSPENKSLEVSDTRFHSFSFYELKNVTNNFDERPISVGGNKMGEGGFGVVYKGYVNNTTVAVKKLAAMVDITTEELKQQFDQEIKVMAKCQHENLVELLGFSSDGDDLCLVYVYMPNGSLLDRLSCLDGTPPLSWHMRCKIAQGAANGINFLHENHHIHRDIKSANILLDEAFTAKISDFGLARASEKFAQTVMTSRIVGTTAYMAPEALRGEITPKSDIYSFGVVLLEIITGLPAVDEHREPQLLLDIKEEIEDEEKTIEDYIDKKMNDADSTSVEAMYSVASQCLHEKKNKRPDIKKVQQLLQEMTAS
As to the kind of experiment: Inhibition of recombinant human full length His-tagged IRAK4 expressed in baculovirus at 200 nM.

Series [2] can be described thus: Apparent permeability in RRCK cells from apical to basolateral side. The note with it: dog, MDCK. Format: ADME, cell-based, Canis lupus familiaris, MDCKII-LE. The gist of the method: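 RRCK cell monolayer permeability assay; apparent permeability reported in cm/s.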
The nature of series [3]: Fraction unbound in rat plasma. Format: ADME, cell-free. The gist of the method:
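Fraction unbound in plasma measured by equilibrium dialysis.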

Series [4] deals with Vascular endothelial growth factor receptor 2 (Homo sapiens, UniProt P35968). Kind of series: Inhibition of human recombinant VEGFR2 at 10 uM using CAGAGAIETDKEYYTVKD as substrate after 60 mins by Lance method.
A short description of series [5]: Half life in cynomolgus monkey at 1 mg/kg, iv administered as single dose. Format: ADME, organism-based, Macaca fascicularis. The conditions noted are these: in vivo.
A short description of series [6]: Solubility of compound in simulated fasted state intestinal fluid at pH 6.5. Format: physicochemical. The gist of the method: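 Solubility of crystalline material measured in phosphate-buffered saline pH 6.7, unbuffered water pH 8.1 and simulated fasted-state intestinal fluid pH 6.5, reported in μg/mL.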
Series [7] deals with Casein kinase I isoform gamma-2 (Homo sapiens) (UniProt P78368). As to the kind of experiment: Inhibition of CK1gamma2 in human THP1 cell lysate at 200 nM.
In series [8] the target is Interleukin-1 receptor-associated kinase 1 (Homo sapiens) (UniProt P51617). As to the kind of experiment: Inhibition of recombinant human GST-tagged IRAK1 expressed in baculovirus at 200 nM.
Series [9] can be described thus: Half life in Beagle dog at 5 mg/kg, po administered as single dose. The note with it: in vivo. Format: ADME, organism-based, Canis lupus familiaris.
The test system of series [10] is Plasma. As to the kind of experiment: Free plasma concentration in Sprague-Dawley rat LPS model at 0.3 mg/kg, po after 2.5 hrs. Format: ADME, organism-based. The conditions noted are these: in vivo. In outline:
(§1)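 Male Sprague−Dawley rats, 6−8 weeks old, n = 6−9 per group. Dosed orally at 0.3, 1, 3 or 30 mg/kg in 0.5% methylcellulose/2% Tween 80 in water. Ultrapure LPS 0.01 mg/kg iv given 1 h after dosing. Plasma exposure taken 2.5 h after oral dosing and reported as free concentration using fraction unbound in rat plasma.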

Series [11] deals with Rattus norvegicus. Kind of series: Inhibition of LPS induced TNFalpha secretion in Sprague-Dawley rat assessed as decrease in TNFalpha level in serum at 1 mg/kg, po pretreated for 1 hr followed by LPS challenge measured after 1.5 hrs relative to control. Format: functional. The gist of the method:
(§2)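 Male Sprague-Dawley rats, 6-8 weeks old, n = 6-9 per group. Test article was given orally at 0.3, 1, 3 or 30 mg/kg as a solution or suspension in 0.5% methylcellulose and 2% Tween 80 in water; controls received vehicle alone. Ultrapure LPS (0.01 mg/kg) was given iv 1 h later. Blood was drawn 1.5 h after challenge, and serum TNF was measured by MSD.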

Series [12] has as its system Rattus norvegicus. Kind of series: Inhibition of LPS induced TNFalpha secretion in Sprague-Dawley rat assessed as decrease in TNFalpha level in serum at 3 mg/kg, po pretreated for 1 hr followed by LPS challenge measured after 1.5 hrs relative to control. Format: functional. The gist of the method:
as §2

For series [13], the system named is Rattus norvegicus. Kind of series: Inhibition of LPS induced TNFalpha secretion in po dosed Sprague-Dawley rat assessed as decrease in TNFalpha level in serum pretreated for 1 hr followed by LPS challenge measured after 1.5 hrs relative to control. Format: functional, organism-based. In outline:
as §2

For series [14], the target named is Casein kinase I delta/epsilon (Homo sapiens) (UniProt P48730+P49674). As to the kind of experiment: Inhibition of CK1-delta/epsilon in human THP1 cell lysate at 200 nM.
Another series addresses CYP2C8 (Homo sapiens, UniProt P10632). As to the kind of experiment: Inhibition of CYP2C8 in human liver microsomes at 3 uM. Format: ADME. Background: Liver microsomes are a subcellular fraction often used to study metabolism.
The target of another series is Cytochrome P450 2D6 (Homo sapiens, UniProt P10635). As to the kind of experiment: Time dependent inhibition of CYP2D6 in human liver microsomes at 100 uM. Format: ADME. The gist of the method: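 Pooled human liver microsomes with CYP probe substrates. Time-dependent inhibition was assessed across CYP1A2, 2B6, 2C8, 2C9, 2C19 and 2D6, with test compound at 100 μM.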

Series [15] concerns Plasma. As to the kind of experiment: Free plasma concentration in Sprague-Dawley rat LPS model at 3 mg/kg, po after 2.5 hrs. Format: ADME, organism-based. The note with it: in vivo. The gist of the method:
as §1

Series [16] has as its target Casein kinase I isoform gamma-1 (Homo sapiens) (UniProt Q9HCP0). Kind of series: Inhibition of recombinant human full length GST-tagged CK1gamma1 expressed in baculovirus at 200 nM.
Another series deals with CYP2D6 (Homo sapiens, UniProt P10635). Kind of series: Inhibition of CYP2D6 in human liver microsomes at 3 uM. Format: ADME.
The next series concerns Canis familiaris. Kind of series: Plasma clearance in Beagle dog at 1 mg/kg, iv administered as single dose. Format: ADME, organism-based, Canis lupus familiaris. The note with it: in vivo.
A further series has as its target CYP2C9 (Homo sapiens, UniProt P11712). Kind of series: Inhibition of CYP2C9 in human liver microsomes at 3 uM. Format: ADME.
A short description of series [17]: Apparent intrinsic clearance in human liver microsomes. Format: ADME, microsome. The conditions noted are these: read-out: CLH(app).
For the next series, the system named is Cynomolgus monkey. As to the kind of experiment: Plasma clearance in cynomolgus monkey at 1 mg/kg, iv administered as single dose. Format: ADME, organism-based, Macaca fascicularis. The conditions noted are these: in vivo.

Chain of Vascular endothelial growth factor receptor 2 (P35968 whole entry): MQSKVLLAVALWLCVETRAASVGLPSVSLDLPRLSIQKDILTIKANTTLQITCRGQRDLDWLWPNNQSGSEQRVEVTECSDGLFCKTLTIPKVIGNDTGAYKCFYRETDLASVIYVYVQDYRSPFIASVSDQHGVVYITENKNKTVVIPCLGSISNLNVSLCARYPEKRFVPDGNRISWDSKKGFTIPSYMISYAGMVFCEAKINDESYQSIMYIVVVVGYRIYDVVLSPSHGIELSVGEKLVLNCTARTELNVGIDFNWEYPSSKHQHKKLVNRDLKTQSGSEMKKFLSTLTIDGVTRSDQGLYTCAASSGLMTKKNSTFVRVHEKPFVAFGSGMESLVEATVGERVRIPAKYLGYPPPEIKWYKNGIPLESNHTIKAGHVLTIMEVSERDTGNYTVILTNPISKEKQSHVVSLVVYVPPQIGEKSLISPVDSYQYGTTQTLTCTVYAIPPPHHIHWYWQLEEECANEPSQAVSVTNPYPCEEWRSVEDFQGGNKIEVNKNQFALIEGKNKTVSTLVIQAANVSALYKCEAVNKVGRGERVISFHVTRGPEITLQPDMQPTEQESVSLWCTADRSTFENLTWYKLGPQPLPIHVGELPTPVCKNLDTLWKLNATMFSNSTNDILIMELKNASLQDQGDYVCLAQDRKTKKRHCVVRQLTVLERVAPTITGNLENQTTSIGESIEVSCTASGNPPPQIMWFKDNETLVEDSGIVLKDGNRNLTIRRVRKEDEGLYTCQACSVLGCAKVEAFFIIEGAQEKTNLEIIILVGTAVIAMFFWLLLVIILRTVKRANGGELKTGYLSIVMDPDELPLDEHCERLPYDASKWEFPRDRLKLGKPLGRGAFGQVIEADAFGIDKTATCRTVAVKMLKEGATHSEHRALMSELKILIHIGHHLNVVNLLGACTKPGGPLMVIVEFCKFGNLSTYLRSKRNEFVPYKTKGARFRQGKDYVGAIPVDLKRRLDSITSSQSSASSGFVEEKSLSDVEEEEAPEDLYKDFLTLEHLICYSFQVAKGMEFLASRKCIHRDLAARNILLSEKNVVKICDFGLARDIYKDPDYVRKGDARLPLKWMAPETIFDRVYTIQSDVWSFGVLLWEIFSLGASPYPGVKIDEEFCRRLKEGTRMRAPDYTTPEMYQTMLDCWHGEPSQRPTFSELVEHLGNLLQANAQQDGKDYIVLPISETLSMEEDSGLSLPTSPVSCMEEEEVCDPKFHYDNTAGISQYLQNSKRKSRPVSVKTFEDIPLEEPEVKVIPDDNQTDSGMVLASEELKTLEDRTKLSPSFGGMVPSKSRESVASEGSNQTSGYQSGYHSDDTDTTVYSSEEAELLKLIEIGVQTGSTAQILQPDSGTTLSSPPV
Chain of Casein kinase I isoform gamma-1 (Homo sapiens) (Q9HCP0 whole entry, looked up, canonical isoform): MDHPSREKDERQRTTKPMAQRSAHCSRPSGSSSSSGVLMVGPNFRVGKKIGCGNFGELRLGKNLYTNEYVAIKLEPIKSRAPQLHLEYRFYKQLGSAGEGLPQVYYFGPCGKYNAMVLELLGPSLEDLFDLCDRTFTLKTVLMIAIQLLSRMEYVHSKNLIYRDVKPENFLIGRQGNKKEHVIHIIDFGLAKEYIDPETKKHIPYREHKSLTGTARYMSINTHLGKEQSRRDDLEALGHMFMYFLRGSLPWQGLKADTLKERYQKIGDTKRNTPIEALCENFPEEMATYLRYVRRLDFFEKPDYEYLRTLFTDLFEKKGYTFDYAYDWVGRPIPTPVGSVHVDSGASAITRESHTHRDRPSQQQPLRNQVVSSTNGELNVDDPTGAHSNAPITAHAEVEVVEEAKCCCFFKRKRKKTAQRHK
Chain of Cytochrome P450 2D6 (P10635 whole entry): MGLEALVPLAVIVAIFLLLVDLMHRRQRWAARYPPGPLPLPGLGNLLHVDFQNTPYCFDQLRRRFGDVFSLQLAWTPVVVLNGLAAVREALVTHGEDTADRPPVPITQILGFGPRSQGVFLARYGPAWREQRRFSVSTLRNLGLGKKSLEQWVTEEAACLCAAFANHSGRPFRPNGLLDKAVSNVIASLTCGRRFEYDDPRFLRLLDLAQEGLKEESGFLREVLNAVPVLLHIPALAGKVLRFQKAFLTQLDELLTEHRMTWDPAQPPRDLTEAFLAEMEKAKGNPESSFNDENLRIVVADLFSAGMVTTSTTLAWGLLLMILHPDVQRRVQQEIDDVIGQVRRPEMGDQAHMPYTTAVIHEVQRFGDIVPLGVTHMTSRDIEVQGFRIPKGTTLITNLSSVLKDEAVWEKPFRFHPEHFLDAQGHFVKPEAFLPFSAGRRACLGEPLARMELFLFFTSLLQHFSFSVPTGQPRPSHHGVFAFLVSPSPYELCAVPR
Chain of CYP2D6 (P10635 whole entry): as above
Chain of Casein kinase I delta/epsilon (Homo sapiens) (P48730 whole entry, looked up): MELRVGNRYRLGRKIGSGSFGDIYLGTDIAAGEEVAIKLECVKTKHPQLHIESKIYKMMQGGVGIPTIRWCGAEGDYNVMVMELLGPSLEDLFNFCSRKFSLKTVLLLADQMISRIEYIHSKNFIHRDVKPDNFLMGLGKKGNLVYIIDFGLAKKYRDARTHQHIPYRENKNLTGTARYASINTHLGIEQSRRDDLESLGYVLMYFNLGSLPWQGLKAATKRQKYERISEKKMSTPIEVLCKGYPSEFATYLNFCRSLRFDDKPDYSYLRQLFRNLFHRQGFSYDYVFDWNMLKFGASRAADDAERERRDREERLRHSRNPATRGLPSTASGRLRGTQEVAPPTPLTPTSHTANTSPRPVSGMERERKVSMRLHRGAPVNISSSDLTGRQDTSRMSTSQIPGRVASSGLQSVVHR
Chain of Casein kinase I delta/epsilon (Homo sapiens) (P49674 whole entry, looked up): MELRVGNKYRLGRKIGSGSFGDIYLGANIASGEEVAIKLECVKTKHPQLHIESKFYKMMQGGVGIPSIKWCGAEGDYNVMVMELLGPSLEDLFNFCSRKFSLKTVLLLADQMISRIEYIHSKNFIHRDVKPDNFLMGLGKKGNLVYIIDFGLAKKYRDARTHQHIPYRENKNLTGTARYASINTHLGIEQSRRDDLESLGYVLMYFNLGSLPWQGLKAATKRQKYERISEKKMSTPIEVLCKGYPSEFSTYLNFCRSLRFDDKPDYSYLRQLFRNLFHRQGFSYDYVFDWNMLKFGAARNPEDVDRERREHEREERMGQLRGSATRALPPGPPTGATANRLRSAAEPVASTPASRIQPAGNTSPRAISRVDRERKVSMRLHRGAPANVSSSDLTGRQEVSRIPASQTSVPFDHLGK
Chain of Cytochrome P450 2B6 (P20813 whole entry): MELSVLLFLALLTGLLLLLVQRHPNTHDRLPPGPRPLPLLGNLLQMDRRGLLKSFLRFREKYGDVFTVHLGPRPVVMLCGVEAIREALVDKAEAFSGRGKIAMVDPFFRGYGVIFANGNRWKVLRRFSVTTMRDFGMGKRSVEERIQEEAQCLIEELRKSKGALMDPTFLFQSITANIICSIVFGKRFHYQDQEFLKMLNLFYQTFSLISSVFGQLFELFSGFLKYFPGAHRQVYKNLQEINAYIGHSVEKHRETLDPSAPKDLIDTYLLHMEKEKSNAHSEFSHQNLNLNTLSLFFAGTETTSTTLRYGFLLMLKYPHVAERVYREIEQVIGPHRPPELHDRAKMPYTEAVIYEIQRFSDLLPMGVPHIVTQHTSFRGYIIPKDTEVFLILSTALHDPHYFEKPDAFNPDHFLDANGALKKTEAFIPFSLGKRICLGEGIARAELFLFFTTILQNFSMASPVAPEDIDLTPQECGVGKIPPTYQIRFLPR
Chain of Interleukin-1 receptor-associated kinase 1 (Homo sapiens) (P51617 whole entry, looked up): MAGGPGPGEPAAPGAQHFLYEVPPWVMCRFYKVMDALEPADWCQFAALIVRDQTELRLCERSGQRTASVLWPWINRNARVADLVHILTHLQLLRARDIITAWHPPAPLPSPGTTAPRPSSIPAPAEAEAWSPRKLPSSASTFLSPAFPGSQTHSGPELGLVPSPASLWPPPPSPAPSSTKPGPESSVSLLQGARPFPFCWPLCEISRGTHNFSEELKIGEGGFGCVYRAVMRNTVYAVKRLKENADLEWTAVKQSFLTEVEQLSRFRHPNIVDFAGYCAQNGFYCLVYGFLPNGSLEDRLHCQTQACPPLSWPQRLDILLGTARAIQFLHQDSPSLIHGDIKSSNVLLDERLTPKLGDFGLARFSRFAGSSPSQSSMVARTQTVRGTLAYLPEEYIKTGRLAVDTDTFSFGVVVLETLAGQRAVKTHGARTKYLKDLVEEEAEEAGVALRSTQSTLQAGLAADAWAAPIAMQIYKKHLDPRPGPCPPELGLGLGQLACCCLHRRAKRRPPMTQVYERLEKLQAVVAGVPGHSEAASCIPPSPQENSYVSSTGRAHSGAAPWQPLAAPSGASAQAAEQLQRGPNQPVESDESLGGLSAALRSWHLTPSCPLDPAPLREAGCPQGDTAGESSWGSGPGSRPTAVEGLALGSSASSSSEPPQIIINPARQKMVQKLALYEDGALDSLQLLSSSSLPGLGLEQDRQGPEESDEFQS
Chain of CYP2C8 (P10632 whole entry): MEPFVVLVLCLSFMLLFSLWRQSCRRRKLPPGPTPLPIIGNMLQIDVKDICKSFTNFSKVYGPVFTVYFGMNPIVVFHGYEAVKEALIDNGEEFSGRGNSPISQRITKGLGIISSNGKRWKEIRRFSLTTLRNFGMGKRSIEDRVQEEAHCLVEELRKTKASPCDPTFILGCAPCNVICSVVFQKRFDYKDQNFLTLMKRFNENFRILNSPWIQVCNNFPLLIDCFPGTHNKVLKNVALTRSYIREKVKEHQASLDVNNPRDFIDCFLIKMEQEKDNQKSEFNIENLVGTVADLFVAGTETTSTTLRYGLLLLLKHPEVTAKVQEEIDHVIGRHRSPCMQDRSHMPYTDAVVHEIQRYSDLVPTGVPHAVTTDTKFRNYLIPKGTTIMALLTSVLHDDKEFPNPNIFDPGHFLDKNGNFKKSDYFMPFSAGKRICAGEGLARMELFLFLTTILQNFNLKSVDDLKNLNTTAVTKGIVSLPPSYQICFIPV

In the case of `CC[C@@H]1[C@H](F)C(=O)N[C@@H]1COc1nccc2cc(C(N)=O)c(OC)cc12` [ZIMLOVISERTIB], the TDI result on Cytochrome P450 2B6 and at Cytochrome P450 2D6 was “Not Active” in each case. Besides, the inhibition in [1] is 100%; in series [4] it was over 50%; in series [7], over 50%; in series [8] it was over 70%; in the series on Rattus norvegicus [13], “Dose-dependent effect”; in [14], over 50%. Moreover, the inhibition in series [16] was over 70%. In addition, the Papp A→B in [2] was 9.6 ×10⁻⁶ cm/s. The same molecule had a fraction unbound in [3] of 0.3. Besides, the half-life in series [5] is 1.7 h; in series [9], 4 h. The molecule also gave a solubility in series [6] of 62 µg/mL (≈ 172 µM). The “Cp(f)” value with Plasma [10] worked out at 2.1 nM; in the series on Plasma [15], 19 nM. Moreover, the inhibition in vivo at 1 mg/kg with Rattus norvegicus [11] is 52%. In addition, in the series with Rattus norvegicus [12], the inhibition in vivo at 3 mg/kg worked out at 60%. Further, the inhibition at 3 µM at CYP2C8, at CYP2D6 and against CYP2C9 was under 5% each time. In addition, the clearance with Canis familiaris and in the series on Cynomolgus monkey was 10 mL/min/kg in each case. Also, the microsomal CLint in [17] was found to be 25 µL/min/mg.

For orientation: inhibition means how much of the control response was suppressed. Usually Papp A→B stands for the apparent permeability from the apical to the basolateral side of a cell layer. As usually defined, the fraction unbound is the share of the substance not bound to proteins or other matrix. What is called half-life is the time in which the quantity being followed falls by half. Usually solubility stands for the concentration that dissolves in the medium under given conditions. The inhibition in vivo is the percentage by which the read-out fell short of the control. The term clearance denotes the rate of elimination divided by the concentration.
